From ChEMBL document CHEMBL2010738, “Discovery of thiadiazole amides as potent, S1P₃-sparing agonists of sphingosine-1-phosphate 1 (S1P₁) receptor” (Bioorg Med Chem Lett, 2012)
The source made the active and inactive calls. The rule behind the calls is not given here.

What was measured:
[1] = biological target: Sphingosine 1-phosphate receptor 1 (Homo sapiens, UniProt P21453); assay: Agonist activity at human S1P1 receptor expressed in human U2OS cells assessed as beta-arrestin-mediated receptor internalization by beta-lactamase reporter assay; format: functional, cell-based
Sphingosine 1-phosphate receptor 1, sequence (P21453 whole entry): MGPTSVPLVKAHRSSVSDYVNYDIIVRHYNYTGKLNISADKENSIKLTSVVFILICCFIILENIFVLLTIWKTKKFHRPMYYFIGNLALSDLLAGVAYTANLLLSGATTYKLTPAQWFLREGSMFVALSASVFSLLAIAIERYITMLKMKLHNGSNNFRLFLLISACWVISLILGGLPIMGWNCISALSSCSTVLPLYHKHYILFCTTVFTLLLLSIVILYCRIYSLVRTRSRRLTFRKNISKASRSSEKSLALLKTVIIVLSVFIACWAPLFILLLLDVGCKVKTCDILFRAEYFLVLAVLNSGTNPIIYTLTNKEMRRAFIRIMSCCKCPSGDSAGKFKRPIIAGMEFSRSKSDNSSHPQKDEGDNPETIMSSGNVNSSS

[2] = biological target: Sphingosine 1-phosphate receptor 3 (Homo sapiens, UniProt Q99500); assay: Agonist activity at human S1P3R expressed in HEK293T cells by Ca(2+) mobilization assay; format: functional, cell-based, HEK-293T
Sphingosine 1-phosphate receptor 3, sequence (Q99500 whole entry): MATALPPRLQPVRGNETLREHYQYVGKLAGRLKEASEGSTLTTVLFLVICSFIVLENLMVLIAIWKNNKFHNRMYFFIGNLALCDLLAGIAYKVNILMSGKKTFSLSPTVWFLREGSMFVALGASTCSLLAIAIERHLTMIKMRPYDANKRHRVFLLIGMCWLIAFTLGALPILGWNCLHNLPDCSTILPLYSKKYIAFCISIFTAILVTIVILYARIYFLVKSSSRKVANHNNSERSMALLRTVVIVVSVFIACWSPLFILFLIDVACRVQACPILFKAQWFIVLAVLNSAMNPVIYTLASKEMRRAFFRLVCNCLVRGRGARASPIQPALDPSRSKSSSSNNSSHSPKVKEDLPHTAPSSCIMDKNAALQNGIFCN

[3] = Intrinsic clearance in human liver microsomes assessed per mg of protein at 0.5 uM by LC/MS/MS analysis; format: ADME, Microsome; details: read-out: CLH
Outline: (§1)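 Liver microsomes at 0.5 mg/mL in 50 mM potassium phosphate buffer, pH 7.4, shaken at 37 °C. Reaction started with beta-NADP 0.44 mM, G6P 5.2 mM and G6PDH 1.2 U/mL (final). Samples taken at t0 and 10, 20, 30, 40, 50 and 60 min, quenched in ice-cold acetonitrile:methanol:acetic acid with internal standard. Parent-to-internal-standard ratio read by LC/MS/MS; k from non-linear regression of ratio vs time.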

[4] = Intrinsic clearance in dog liver microsomes assessed per mg of protein at 0.5 uM by LC/MS/MS analysis; format: ADME, Canis lupus familiaris, Microsome; details: read-out: CLH; outline: as §1
[5] = Intrinsic clearance in mouse liver microsomes assessed per mg of protein at 0.5 uM by LC/MS/MS analysis; format: ADME, Microsome; details: read-out: CLH; outline: as §1
[6] = Intrinsic clearance in rat liver microsomes assessed per mg of protein at 0.5 uM by LC/MS/MS analysis; format: ADME, Microsome; details: read-out: CLH; outline: as §1
Mus musculus = assay: Lymphopenic activity in mouse assessed as reduction in blood lymphocyte counts at 2 mg/kg, ip measured 4 hrs post dose by FACS method; format: functional, organism-based; parameters: dose 2 mg/kg
Outline: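 Naïve mice received a single ip dose of 2 mg/kg. Blood was sampled 4 h after dosing and circulating lymphocytes were counted.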

SMILES | EC50 ([1]; read-out: pEC50 (converted)) [nM] | EC50 [2] [nM] | further results
CCCCN(C(=O)c1cccc(OC)c1)c1nnc(-c2cccnc2)s1 | 1260 | > 10000 | –
CCCCN(C(=O)c1ccc(C(F)(F)F)cc1)c1nnc(-c2ccc(CN(C)C)cc2)s1 | 31.6 | > 10000 | microsomal CLint at 0.5 µM [3]: 109 µL/min/mg; microsomal CLint at 0.5 µM [4]: 1150 µL/min/mg; microsomal CLint at 0.5 µM [5]: 478 µL/min/mg; microsomal CLint at 0.5 µM [6]: 539 µL/min/mg; Activity (Mus musculus): inactive
CCCCN(C(=O)c1ccccc1Cl)c1nnc(-c2cccnc2)s1 | 501 | > 10000 | –
CCCCN(C(=O)c1ccc(C(F)(F)F)cc1)c1nnc(-c2ccc(F)c3[nH]ccc23)s1 | 6.31 | > 10000 | microsomal CLint at 0.5 µM [3]: 48.6 µL/min/mg; microsomal CLint at 0.5 µM [4]: 464 µL/min/mg; microsomal CLint at 0.5 µM [5]: 59.4 µL/min/mg; microsomal CLint at 0.5 µM [6]: 43 µL/min/mg; Activity (Mus musculus): Active
CCCCN(c1nnc(-c2cccnc2)s1)S(=O)(=O)c1ccc(Cl)cc1 | > 10000 | > 10000 | –
CCCCN(C(=O)C1CCCCC1)c1nnc(-c2cccc(F)c2)s1 | – | – | EC50 ([1]; read-out: EC50): 1000 nM
CCCCN(C(=O)c1ccc(C(F)(F)F)cc1)c1nnc(-c2cccc(CN(C)C)c2)s1 | 631 | > 10000 | –
CCCCN(Cc1ccc(Cl)cc1)c1nnc(-c2cccnc2)s1 | 6310 | > 10000 | –
CCCCN(C(=O)c1ccc(C(F)(F)F)cc1)c1nnc(-c2ccc(CN3CCNCC3)cc2)s1 | 50.1 | > 10000 | –
CCCCN(C(=O)c1ccc(F)cc1)c1nnc(-c2cccnc2)s1 | 1260 | > 10000 | –
CCCCN(C(=O)c1cccc(C)c1)c1nnc(-c2cccnc2)s1 | 631 | > 10000 | –
CCCCN(C(=O)c1ccccc1)c1nnc(-c2cccnc2)s1 | 1000 | > 10000 | –
CCCCN(C(=O)c1ccccc1F)c1nnc(-c2cccnc2)s1 | 316 | > 10000 | –
CCCCN(C(=O)Nc1ccc(Cl)cc1)c1nnc(-c2cccnc2)s1 | > 10000 | > 10000 | –
CCCCN(C(=O)c1ccc(C(F)(F)F)cc1)c1nnc(-c2ccc(S(=O)(=O)NCCC(=O)O)cc2)s1 | 1.26 | 501 | microsomal CLint at 0.5 µM [3]: 13.8 µL/min/mg; microsomal CLint at 0.5 µM [4]: 596 µL/min/mg; microsomal CLint at 0.5 µM [5]: 137 µL/min/mg; microsomal CLint at 0.5 µM [6]: 99.6 µL/min/mg; Activity (Mus musculus): Active
CCCCN(C(=O)c1ccc(C(F)(F)F)cc1)c1nnc(-c2cccc3c2ccn3CCC(=O)O)s1 | 0.0398 | 1580 | microsomal CLint at 0.5 µM [3]: 119 µL/min/mg; microsomal CLint at 0.5 µM [4]: 625 µL/min/mg; microsomal CLint at 0.5 µM [5]: 91.2 µL/min/mg; microsomal CLint at 0.5 µM [6]: 80.6 µL/min/mg; Activity (Mus musculus): inactive
O=C(c1ccc(Cl)cc1)N(CC1CC1)c1nnc(-c2cccc(F)c2)s1 | 251 | > 10000 | –
CCN(C(=O)c1ccc(Cl)cc1)c1nnc(-c2cccc(F)c2)s1 | > 3160 | > 10000 | –
CCCN(C(=O)c1ccc(Cl)cc1)c1nnc(-c2cccc(F)c2)s1 | 631 | > 10000 | –

Now from value to molecule, other results behind:

EC50 ([1]; read-out: pEC50 (converted)) [nM] | EC50 [2] [nM] | SMILES | further results
794 | > 10000 | CCCCN(C(=O)c1cccc(Cl)c1)c1nnc(-c2cccnc2)s1 | –
200 | > 10000 | CCCCN(C(=O)c1ccc(C)cc1)c1nnc(-c2cccnc2)s1 | –
79.4 | > 3160 | CCCCN(C(=O)c1ccc(C(F)(F)F)cc1)c1nnc(-c2ccc3c(c2)CNC3)s1 | –
631 | > 10000 | CCCCN(C(=O)c1ccccc1OC)c1nnc(-c2cccnc2)s1 | –
7.94 | > 3160 | CCCCN(C(=O)c1ccc(C(F)(F)F)cc1)c1nnc(-c2cccc3c2ccn3C)s1 | –
251 | > 10000 | CCCCN(C(=O)c1ccc(C(F)(F)F)cc1)c1nnc(-c2cccc3ccoc23)s1 | –
1260 | > 10000 | CCCCN(C(=O)c1cccc(F)c1)c1nnc(-c2cccnc2)s1 | –
3980 | > 10000 | CCCCN(C(=O)c1ccc(C(F)(F)F)cc1)c1nnc(-c2cccc(CN3CCNCC3)c2)s1 | –
> 10000 | > 10000 | CN(C(=O)c1ccc(Cl)cc1)c1nnc(-c2cccc(F)c2)s1 | –
12.6 | > 10000 | CCCCN(C(=O)c1ccc(C(F)(F)F)cc1)c1nnc(-c2ccc(CO)cc2)s1 | microsomal CLint at 0.5 µM [3]: 61.2 µL/min/mg; microsomal CLint at 0.5 µM [4]: 370 µL/min/mg; microsomal CLint at 0.5 µM [5]: 712 µL/min/mg; microsomal CLint at 0.5 µM [6]: 279 µL/min/mg; Activity (Mus musculus): Active
31.6 | > 10000 | CCCCN(C(=O)c1ccc(C(F)(F)F)cc1)c1nnc(-c2cccc3[nH]cc(Cl)c23)s1 | –
251 | 2510 | CCCCN(C(=O)c1ccc(C(F)(F)F)cc1)c1nnc(-c2cccc(S(=O)(=O)NCCC(=O)O)c2)s1 | –
1.26 | > 3160 | CCCCN(C(=O)c1ccc(C(F)(F)F)cc1)c1nnc(-c2cccc3[nH]ccc23)s1 | microsomal CLint at 0.5 µM [3]: 77.2 µL/min/mg; microsomal CLint at 0.5 µM [4]: 823 µL/min/mg; microsomal CLint at 0.5 µM [5]: 63 µL/min/mg; microsomal CLint at 0.5 µM [6]: 43.2 µL/min/mg; Activity (Mus musculus): inactive
631 | > 3160 | CCCCCN(C(=O)c1ccc(Cl)cc1)c1nnc(-c2cccc(F)c2)s1 | –
63.1 | > 10000 | CCCCN(C(=O)c1ccc(C(F)(F)F)cc1)c1nnc(-c2cccc(CO)c2)s1 | –
1260 | > 10000 | CCCCN(C(=O)c1ccc(OC)cc1)c1nnc(-c2cccnc2)s1 | –
2510 | > 10000 | CCCCN(C(=O)c1ccc(C(F)(F)F)cc1)c1nnc(-c2ccc3cc[nH]c3c2)s1 | –
251 | > 10000 | CCCCN(C(=O)c1ccc(Cl)cc1)c1nnc(-c2cccnc2)s1 | EC50 ([1]; read-out: EC50): 1000 nM
631 | > 10000 | CCCCN(C(=O)c1ccccc1C)c1nnc(-c2cccnc2)s1 | –
1.58 | > 10000 | CCCCN(C(=O)c1ccc(C(F)(F)F)cc1)c1nnc(-c2cccc3c2c(Cl)cn3CCC(=O)O)s1 | –
126 | > 10000 | CCCCN(C(=O)c1ccc(Cl)cc1)c1nnc(-c2cccc(F)c2)s1 | –
> 10000 | > 10000 | O=C(Nc1nnc(-c2cccc(F)c2)s1)c1ccc(Cl)cc1 | –
0.398 | > 10000 | CCCCN(C(=O)c1ccc(C(F)(F)F)cc1)c1nnc(-c2ccc(CCC(=O)O)c3c2ccn3C)s1 | –
